Results reported in ChEMBL document CHEMBL1128263, “N-(1-methyl-5-indolyl)-N'-(3-methyl-5-isothiazolyl)urea: a novel, high-affinity 5-HT2B receptor antagonist” (J Med Chem, 1995).

Key:
[1] = biological target: 5-hydroxytryptamine receptor 2B (Rattus norvegicus, UniProt P30994); assay: Antagonistic affinity measured as pA2 value on 5-hydroxytryptamine 2B receptor of the rat stomach fundus; type: functional, tissue-based; settings: read-out: pA2 (converted)
[2] = biological target: T1, 5-hydroxytryptamine receptor 2C (Homo sapiens, UniProt P28335); assay: (§1) Selectivity as the ratio of Ki value towards 5-hydroxytryptamine 2C receptor to that of pA2 value towards 5-hydroxytryptamine 2B receptor; type: functional
T1 sequence (P28335 whole entry): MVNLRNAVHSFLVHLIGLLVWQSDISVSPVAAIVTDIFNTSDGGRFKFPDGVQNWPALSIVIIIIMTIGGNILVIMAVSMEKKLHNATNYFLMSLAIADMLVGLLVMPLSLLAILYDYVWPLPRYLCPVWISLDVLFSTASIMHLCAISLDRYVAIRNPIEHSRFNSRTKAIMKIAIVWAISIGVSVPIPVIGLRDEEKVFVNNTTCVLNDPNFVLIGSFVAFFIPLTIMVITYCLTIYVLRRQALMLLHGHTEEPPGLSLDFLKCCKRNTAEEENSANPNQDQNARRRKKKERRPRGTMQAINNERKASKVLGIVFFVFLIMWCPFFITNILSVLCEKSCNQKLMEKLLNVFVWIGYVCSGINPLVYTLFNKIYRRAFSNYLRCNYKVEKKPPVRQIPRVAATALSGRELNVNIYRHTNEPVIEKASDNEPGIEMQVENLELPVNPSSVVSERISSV

[3] = biological target: 5-HT2C receptor (Homo sapiens); assay: Antagonistic binding affinity measured against 5-hydroxytryptamine 2C receptor (human clone expressed in 293 cells) using [3H]mesulergine as radioligand
[4] = biological target: 5-hydroxytryptamine receptor 2A (Homo sapiens, UniProt P28223); assay: Antagonistic binding affinity measured against 5-hydroxytryptamine 2A receptor (human clone expressed in 293 cells) using [3H]ketanserin as radioligand; type: cell-based, HEK293
[5] = biological target: T1, 5-hydroxytryptamine receptor 2C; assay: Antagonistic binding affinity measured against 5-hydroxytryptamine 2C receptor (human clone expressed in 293 cells) using [3H]mesulergine as radioligand; type: cell-based, HEK293
[6] = as §1; type: functional
[7] = biological target: 5-hydroxytryptamine receptor 1E (Homo sapiens, UniProt P28566); assay: The binding affinity (pKi) measured against 5-hydroxytryptamine 1E receptor (cloned human receptors in CHO cells) using […] as radioligand; type: cell-based
Outline: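 Radioligand binding at cloned human 5-HT1E receptors expressed in CHO cells, labelled with [3H]-5-HT.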

[8] = biological target: T2, Adrenergic receptor alpha-1 (Rattus norvegicus, UniProt P15823+P23944+P43140); assay: The binding affinity (pKi) measured against Alpha-1 adrenergic receptor of rat cortex using [3H]prazosin as radioligand
T2 sequence (P15823 whole entry): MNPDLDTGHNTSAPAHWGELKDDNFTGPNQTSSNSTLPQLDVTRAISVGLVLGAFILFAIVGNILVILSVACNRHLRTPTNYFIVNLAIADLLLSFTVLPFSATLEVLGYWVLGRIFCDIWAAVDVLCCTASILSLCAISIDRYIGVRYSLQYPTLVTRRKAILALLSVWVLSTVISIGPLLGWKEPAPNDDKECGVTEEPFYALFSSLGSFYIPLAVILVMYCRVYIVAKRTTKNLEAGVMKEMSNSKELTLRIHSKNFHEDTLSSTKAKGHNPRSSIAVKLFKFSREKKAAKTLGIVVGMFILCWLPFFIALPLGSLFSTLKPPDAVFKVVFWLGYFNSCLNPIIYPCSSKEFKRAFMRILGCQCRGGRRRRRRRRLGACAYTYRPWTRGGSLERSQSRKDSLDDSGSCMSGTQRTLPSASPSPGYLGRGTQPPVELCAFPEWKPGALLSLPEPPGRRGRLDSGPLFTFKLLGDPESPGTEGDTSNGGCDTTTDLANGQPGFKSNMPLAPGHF
T2 sequence (P23944 whole entry): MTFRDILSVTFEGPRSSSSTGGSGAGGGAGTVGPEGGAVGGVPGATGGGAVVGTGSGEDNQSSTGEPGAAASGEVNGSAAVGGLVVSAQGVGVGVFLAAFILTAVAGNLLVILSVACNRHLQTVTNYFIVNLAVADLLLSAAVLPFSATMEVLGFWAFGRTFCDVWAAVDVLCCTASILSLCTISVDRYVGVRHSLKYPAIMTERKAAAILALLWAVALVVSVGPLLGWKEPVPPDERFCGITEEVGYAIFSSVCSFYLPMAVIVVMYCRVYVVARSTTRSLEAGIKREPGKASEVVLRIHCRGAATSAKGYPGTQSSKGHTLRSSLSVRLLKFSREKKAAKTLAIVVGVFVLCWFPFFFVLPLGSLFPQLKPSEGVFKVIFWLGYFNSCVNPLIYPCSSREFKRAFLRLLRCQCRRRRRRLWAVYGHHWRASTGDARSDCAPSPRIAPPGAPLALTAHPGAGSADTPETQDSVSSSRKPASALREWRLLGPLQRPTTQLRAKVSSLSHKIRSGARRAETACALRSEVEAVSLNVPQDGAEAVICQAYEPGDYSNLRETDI
T2 sequence (P43140 whole entry): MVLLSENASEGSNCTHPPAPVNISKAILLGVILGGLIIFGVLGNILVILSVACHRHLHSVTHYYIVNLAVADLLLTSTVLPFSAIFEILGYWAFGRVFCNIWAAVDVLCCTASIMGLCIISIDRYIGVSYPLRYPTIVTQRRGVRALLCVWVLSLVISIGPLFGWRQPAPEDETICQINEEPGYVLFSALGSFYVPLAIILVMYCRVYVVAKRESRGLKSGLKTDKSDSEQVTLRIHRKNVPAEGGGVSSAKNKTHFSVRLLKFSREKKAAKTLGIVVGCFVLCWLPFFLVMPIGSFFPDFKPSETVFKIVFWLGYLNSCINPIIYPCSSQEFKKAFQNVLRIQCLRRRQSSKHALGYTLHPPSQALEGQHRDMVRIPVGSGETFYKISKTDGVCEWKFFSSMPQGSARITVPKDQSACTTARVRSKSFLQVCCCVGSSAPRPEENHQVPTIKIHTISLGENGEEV

D(1A) dopamine receptor = D(1A) dopamine receptor (Homo sapiens, UniProt P21728); assay: The binding affinity (pKi) measured against Dopamine receptor D1 using [3H]-SCH- 23390 as radioligand
Outline: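 Binding at cloned human dopamine D1 receptors expressed in LTK cells.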

D(2) dopamine receptor = D(2) dopamine receptor (Homo sapiens, UniProt P14416); assay: In vitro binding affinity was measured on Dopamine receptor D2
[9] = biological target: GABA-A receptor; anion channel; assay: Inhibition of [3H]muscimol binding to Gamma-aminobutyric acid A (GABA-A) receptor of rat cortex
Histamine H1 receptor = Histamine H1 receptor (Cavia porcellus, UniProt P31389); assay: The binding affinity (pKi) measured against histamine H1 receptor of guinea pig cerebellum using [3H]mepyramine as radioligand; type: tissue-based
Histamine H1 receptor, sequence (P31389 whole entry): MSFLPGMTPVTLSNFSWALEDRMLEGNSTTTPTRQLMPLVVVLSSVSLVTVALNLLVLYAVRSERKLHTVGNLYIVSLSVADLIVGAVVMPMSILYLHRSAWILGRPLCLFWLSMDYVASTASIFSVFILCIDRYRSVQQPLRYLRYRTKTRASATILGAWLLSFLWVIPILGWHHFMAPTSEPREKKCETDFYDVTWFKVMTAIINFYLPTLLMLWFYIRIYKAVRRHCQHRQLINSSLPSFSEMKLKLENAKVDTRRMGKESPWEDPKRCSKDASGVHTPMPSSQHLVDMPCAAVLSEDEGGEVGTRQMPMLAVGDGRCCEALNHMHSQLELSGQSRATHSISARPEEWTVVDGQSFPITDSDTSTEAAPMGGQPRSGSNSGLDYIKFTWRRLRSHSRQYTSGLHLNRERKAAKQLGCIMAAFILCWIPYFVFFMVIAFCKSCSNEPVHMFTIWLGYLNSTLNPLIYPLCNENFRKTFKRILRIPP

5-hydroxytryptamine receptor 2B, sequence (P30994 whole entry): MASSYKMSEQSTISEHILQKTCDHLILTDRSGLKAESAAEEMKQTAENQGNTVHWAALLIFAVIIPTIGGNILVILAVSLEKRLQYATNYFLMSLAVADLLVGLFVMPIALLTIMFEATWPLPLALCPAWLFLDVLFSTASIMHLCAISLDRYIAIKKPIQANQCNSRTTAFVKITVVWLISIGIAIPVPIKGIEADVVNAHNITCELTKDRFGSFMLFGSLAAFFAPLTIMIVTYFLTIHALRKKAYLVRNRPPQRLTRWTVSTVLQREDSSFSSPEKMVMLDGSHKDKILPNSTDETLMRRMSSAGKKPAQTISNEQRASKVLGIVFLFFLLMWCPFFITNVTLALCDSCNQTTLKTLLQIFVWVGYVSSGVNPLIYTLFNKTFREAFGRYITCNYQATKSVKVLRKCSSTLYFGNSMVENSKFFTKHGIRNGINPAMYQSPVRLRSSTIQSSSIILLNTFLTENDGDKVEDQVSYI
5-hydroxytryptamine receptor 2A, sequence (P28223 whole entry): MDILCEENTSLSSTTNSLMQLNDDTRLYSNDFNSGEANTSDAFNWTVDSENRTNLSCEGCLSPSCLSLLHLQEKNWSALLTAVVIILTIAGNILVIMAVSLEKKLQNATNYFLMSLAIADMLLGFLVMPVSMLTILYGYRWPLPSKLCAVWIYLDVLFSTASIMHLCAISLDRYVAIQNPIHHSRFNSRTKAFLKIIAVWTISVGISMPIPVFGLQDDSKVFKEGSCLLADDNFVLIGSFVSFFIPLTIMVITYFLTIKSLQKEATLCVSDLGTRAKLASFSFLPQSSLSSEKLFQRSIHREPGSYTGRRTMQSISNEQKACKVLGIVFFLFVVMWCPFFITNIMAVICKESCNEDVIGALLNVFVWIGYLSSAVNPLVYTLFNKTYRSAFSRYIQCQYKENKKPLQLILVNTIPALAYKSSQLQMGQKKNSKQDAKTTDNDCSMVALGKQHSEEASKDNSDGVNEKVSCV
D(2) dopamine receptor, sequence (P14416 whole entry): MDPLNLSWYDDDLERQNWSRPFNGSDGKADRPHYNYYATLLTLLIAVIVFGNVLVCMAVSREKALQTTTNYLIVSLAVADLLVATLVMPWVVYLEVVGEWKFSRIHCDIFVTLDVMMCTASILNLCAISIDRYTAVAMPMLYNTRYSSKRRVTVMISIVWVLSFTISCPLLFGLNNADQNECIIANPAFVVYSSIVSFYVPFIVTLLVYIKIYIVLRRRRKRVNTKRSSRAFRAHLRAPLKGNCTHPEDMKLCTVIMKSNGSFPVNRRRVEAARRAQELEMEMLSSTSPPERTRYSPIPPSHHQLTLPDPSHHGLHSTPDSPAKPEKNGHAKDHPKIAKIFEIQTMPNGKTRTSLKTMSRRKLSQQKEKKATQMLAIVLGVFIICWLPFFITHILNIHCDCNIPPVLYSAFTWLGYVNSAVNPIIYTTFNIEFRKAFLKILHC
D(1A) dopamine receptor, sequence (P21728 whole entry): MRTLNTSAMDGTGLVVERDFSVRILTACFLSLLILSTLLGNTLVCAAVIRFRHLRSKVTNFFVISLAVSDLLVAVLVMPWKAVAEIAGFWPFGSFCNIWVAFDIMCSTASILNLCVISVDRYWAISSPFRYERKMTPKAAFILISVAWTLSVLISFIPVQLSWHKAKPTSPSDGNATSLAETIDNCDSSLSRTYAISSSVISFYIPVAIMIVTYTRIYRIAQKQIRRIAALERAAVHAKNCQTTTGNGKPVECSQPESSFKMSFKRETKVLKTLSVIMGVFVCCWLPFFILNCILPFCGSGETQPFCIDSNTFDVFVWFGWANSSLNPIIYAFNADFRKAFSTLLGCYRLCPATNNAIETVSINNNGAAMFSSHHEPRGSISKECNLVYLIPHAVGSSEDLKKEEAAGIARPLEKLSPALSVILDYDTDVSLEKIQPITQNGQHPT
5-hydroxytryptamine receptor 1E, sequence (P28566 whole entry): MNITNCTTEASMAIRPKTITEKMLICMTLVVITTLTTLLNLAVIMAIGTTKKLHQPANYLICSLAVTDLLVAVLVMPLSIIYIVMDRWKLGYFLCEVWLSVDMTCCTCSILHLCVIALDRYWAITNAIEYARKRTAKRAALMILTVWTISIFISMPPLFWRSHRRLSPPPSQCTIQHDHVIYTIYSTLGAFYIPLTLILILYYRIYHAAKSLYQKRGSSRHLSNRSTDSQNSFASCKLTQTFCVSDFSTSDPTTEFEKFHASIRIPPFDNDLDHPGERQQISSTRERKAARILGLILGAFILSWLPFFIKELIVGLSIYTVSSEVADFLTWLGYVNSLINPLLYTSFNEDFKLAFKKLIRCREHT

SMILES | Kb [1] [nM] | Ki [2] [nM] | Ki [3] [nM] | also measured
Cc1cc(NC(=O)Nc2ccc3sccc3c2)sn1 | 15.1 | – | – | Ki [4]: 6310 nM; Ki [5]: 417 nM; Selectivity [6]: 27
Cc1cc(NC(=O)Nc2ccc3sccc3c2)on1 | 46.8 | 89.1 | > 6310 | –
Cn1ccc2cc(NC(=O)Nc3cccnc3)ccc21 | 38.9 | 110 | – | –

Now from value to compound, other results behind:

Kb [1] [nM] | Ki [2] [nM] | Ki [3] [nM] | SMILES | also measured
69.2 | 347 | > 6310 | Cc1cc(NC(=O)Nc2ccc3c(ccn3C)c2)on1 | –
11.2 | – | – | Cc1cc(NC(=O)Nc2ccc3c(ccn3C)c2)sn1 | Ki [7]: > 100000 nM; Log Ki [8]: > -5.5; Ki (D(1A) dopamine receptor): > 10000 nM; Ki (D(2) dopamine receptor): > 31600 nM; Log Ki [9]: > -5; Ki (Histamine H1 receptor): > 10000 nM
